# Measurements from article PMC8033778 (ACS Pharmacology & Translational Science, 2021).
# Assay: In vivo stability of 18F-labeled Tz-derivatives
# Conditions: naïve mice, plasma 30 min p.i., radio-TLC, n = 4
# In short: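 Naïve mice received the 18F-labeled tetrazine. Blood was collected after 30 min and plasma analysed by radio-TLC. Stability is expressed as the fraction (%) of radioactivity corresponding to intact compound (n = 4).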
smiles,measurement,value
"Cc1nnc(-c2ccc(OCc3cn(CC[18F])nn3)cc2)nn1 [[^18F]5, 3-(4-((1-(2-[18F]Fluoroethyl)-1H-1,2,3-triazol-4-yl)methoxy)phenyl)-6-methyl-1,2,4,5-tetrazine]",in vivo stability (% intact [18F]Tz after 30 min),26%
